Most compounds without a hit are left out; they make up all but 4% or so of the library.
ERb SRC1 inh: ER-beta (human) coactivator binding inhibition; AID 633; TR-FRET ER-beta LBD / SRC1-Cy5 peptide binding; receptor agonist-loaded with 1 µM estradiol; 86,000 tested, 1.3% active; inhibition, % at 25.6 µM; Q92731;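 active means compounds whose percent inhibition of the receptor-coactivator binding signal exceeds about 50% in the single-dose screen, limit read from the data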;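 further: 0% = receptor plus peptide wells without compound and 100% = peptide-only wells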
ERa coact pot: enhances coactivator binding to human estrogen receptor alpha | TR-FRET ERalpha-LBD/SRC-Cy5 coactivator binding, 2 h; 100 = basal binding, no effect | coactivator binding (% of control), % at 25.6 µM | 86,000 tested, 1.3% active; in the data active means activity above about 200%;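 further: binding measured in presence of low estradiol as agonist stimulus; 0% = peptide alone without receptor and 100% = receptor with peptide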
HIV Rev-RRE inh: disrupts HIV-1 Rev binding to RRE RNA. Rev peptide-RRE RNA binding, FRET. inhibition, % at 8 µM. 97,000 tested, 0.79% active. AID 704;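 active means inhibition above the screen-wide mean plus 3 SD, cut at about 35% in these data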;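 further: 0% = median DMSO wells and 100% = median Neomycin B control wells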
Target sequence (P05866 whole entry, looked up): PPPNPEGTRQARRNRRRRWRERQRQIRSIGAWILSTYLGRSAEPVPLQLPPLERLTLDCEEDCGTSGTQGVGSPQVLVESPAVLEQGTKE
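Test system – labelled RRE RNA duplex and labelled Rev peptide · Reagent – labelled Rev peptide · Doses – one concentration, 8 µM nominal · Incubation – 5 + 15 min at 25 °C · Signal – FRET fluorescence readout · Read-out basis – % inhibition of FRET ratio versus controls · Control set – DMSO wells as 0% and neomycin B wells as 100% inhibition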
FAK blocker: FAK (human) kinase inhibition | biochemical FAK kinase activity assay | Q05397 | 97,000 tested, 0.84% active | inhibition, %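 (tested at 7 µM)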 | AID 727; in the data active means inhibition above about 19%;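 further: 0% = DMSO and 100% = reference compound high control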
Smad3 FoxH1 inh: blocks human Smad3 binding to FoxH1 peptide; TR-FRET Smad3/Dy647-FoxH1 peptide binding, europium anti-His; 88,000 tested, 0.29% active; inhibition, % at 25 µM;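 active means compounds that reduce the energy-transfer binding signal between the protein and its labelled peptide by more than half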;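 further: 0% = Smad3 plus labelled peptide maximal FRET and 100% = peptide-only background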
Target sequence (P84022 whole entry, looked up): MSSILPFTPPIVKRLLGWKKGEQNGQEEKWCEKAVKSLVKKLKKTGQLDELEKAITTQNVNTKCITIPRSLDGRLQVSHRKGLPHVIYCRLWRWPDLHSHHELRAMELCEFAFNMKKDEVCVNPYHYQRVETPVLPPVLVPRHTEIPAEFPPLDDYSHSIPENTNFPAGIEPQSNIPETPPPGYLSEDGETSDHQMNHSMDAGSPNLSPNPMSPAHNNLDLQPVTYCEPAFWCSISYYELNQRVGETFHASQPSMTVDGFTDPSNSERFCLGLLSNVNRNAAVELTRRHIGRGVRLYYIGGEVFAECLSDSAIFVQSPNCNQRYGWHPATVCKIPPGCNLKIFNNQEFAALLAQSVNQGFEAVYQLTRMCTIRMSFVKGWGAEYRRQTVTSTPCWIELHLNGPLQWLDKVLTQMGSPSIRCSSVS
ERa SRC1 inh: blocks coactivator binding to human estrogen receptor alpha; P03372; TR-FRET ER-alpha LBD / SRC-1 peptide, estradiol-bound; inhibition, % at 25.6 µM; 86,000 tested, 1.7% active; AID 629; in the data active means inhibition above about 50%;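 further: 0% = receptor plus peptide control and 100% = peptide only without receptor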
Active calls of the source: *; nt = no result shown; [ ] = dose if it differs, or a comment.

SMILES	ERb SRC1 inh	ERa coact pot	HIV Rev-RRE inh	FAK blocker	Smad3 FoxH1 inh	ERa SRC1 inh
Cc1ccc(S(=O)(=O)OC2CCN(C)CC2)cc1	nt	nt	nt	nt	14.0	nt
Cc1ccc(C)c(N2CCN(C(=O)CCn3c(=S)[nH]c4cc5c(cc4c3=O)OCO5)CC2)c1	0.7	108.3	-5.9	-1.9	-4.0	-5.7
Nc1ncnc2nc(N3CCN(CCO)CC3)[nH]c12	nt	nt	nt	nt	-1.9	nt
COC(=O)CC[C@@H](C)[C@H]1CC[C@H]2[C@@H]3CC[C@H]4C[C@@H]5CC[C@@]4(C)[C@]3(O5)[C@H](Br)[C@@H](Br)[C@]12C	nt	nt	nt	nt	-9.7	nt
O=C1c2ccccc2C(=O)N1CCn1nc(Cl)nc1Cl	58.5*[fluorescence artefact?]	117.5	nt	nt	4.0	-13.1
C=CCn1c(COc2ccc(F)cc2)nnc1SCC(=O)NC(=O)NCc1ccco1	46.0	70.1	nt	nt	1.3	71.2*[fluorescence artefact?]
CCOC(=O)CC(=O)CSc1nc2ccc(C)cc2cc1C#N	4.9	112.8	94.5*[fluorescence artefact?]	5.6	8.0	5.5
Nc1ccc2nc(-c3ccc(N)c(Cl)c3)[nH]c2c1	54.1*[fluorescence artefact?]	26.6	-0.1	4.0	7.2	92.5*[fluorescence artefact?]
Cc1ccc(OC2=NS(=O)(=O)c3ccccc32)cc1	-0.1	83.7	3.8	-1.5	-9.2	7.5
COc1ccc(CNCC(O)(c2ccc(Cl)cc2)c2ccc(Cl)cc2)cc1OC	nt	nt	62.9*	-0.1	nt	nt
N#Cc1c(NC(=O)C(F)(F)F)sc2c3c(=O)c4ccccc4c(=O)c=3oc3ccccc3c12	nt	nt	nt	nt	3.0	nt
COc1cc(OC)cc(C(=O)Nn2c(C)nc3ccccc3c2=O)c1	0.0	108.0	8.2	1.3	-4.1	-8.3
COc1ccc2nc(SCC(=O)Nc3ccc(S(=O)(=O)N4CCCC4)cc3)c(C#N)cc2c1	40.1	508.7*[fluorescence artefact?]	17.5	-6.5	10.9	19.2
COc1ccccc1OC(=O)CN1C(=O)c2ccccc2C1=O	-10.7	84.5	7.5	-2.4	-7.4	-8.0
COc1ccc(-c2nnc3sc(COc4ccccc4)nn23)cc1	29.8	109.6	nt	nt	-1.2	22.2
CCCCc1nc2sc3c(SCC(=O)NCc4ccco4)ncnc3c2c2c1CCC2	42.6	575.5*[fluorescence artefact?]	11.8	-62.1	30.1	34.4
Cn1/c(=N/N=C/c2ccc([N+](=O)[O-])cc2)sc2ccccc21	nt	nt	58.4*	2.3	nt	nt
Cc1ccc(N2C(=O)CS/C2=C(\C(Cl)=C(Cl)Cl)[N+](=O)[O-])cc1	32.8	109.9	11.6	-0.2	52.2*	22.5
Cc1ccc(CN(Cc2cc3cc(C)ccc3[nH]c2=O)C(=O)N2CCOCC2)cc1	-6.1	484.5*	0.2	0.7	1.0	-0.1
OCc1ccncc1.OCc1ccncc1.[Cl][Pt]([Cl])([Cl])[Cl]	nt	nt	nt	nt	-1.2	nt
CC(C)(C)C(=O)[C@H]([C@@H](c1ccccc1)N1CCOCC1)N1CCOCC1	nt	nt	nt	nt	-1.3	nt
CCCn1cnc2c(SCC(=O)O)nc(N)nc21	nt	nt	nt	nt	-2.7	nt
Cc1cc(/C=C2\SC(=S)N(Cc3ccco3)C2=O)c(C)n1-c1cccnc1	nt	nt	95.0*[fluorescence artefact?]	3.9	nt	nt
CCOC(=O)Cn1c(C(F)(F)F)nc2nc(Cl)c(Cl)nc21	nt	nt	nt	nt	55.8*	nt
N#Cc1c(N)oc(-c2ccco2)c1-c1ccco1	54.8*[fluorescence artefact?]	24.6	7.9	4.8	-1.0	37.3
SMILES	ERb SRC1 inh	ERa coact pot	HIV Rev-RRE inh	FAK blocker	Smad3 FoxH1 inh	ERa SRC1 inh
CCOc1ccc(NS(=O)(=O)c2ccc3[nH]cc(C(=O)NCC4CCCO4)c(=O)c3c2)cc1 (stereo not given)	7.0	92.4	7.2	3.2	-3.7	-3.0
NC1=C(O)C(=O)[C@H](c2c[nH]c3ccc(OCc4ccccc4)cc23)O1	nt	nt	nt	nt	9.6	nt
COc1ccc(C2C=C(c3ccc(C)cc3)Nc3ncnn32)cc1 (stereo not given)	-2.1	80.7	56.0*	3.4	6.8	-12.8
CC1=C(C#N)C(=O)OC(C)(C)C1	-17.5	108.9	42.9*	0.0	-8.6	-10.9
Nc1nc(-c2ccc3ccccc3c2)cc(-c2cc(-c3ccc4ccccc4c3)nc(N)n2)n1	nt	nt	nt	nt	-2.4	nt
c1csc(-c2nnsc2-c2nc3ccccc3[nH]2)c1	-0.8	89.7	nt	nt	-6.9	2.7
Cc1cc(/C=C2/SC(=S)N(c3cccc(C(F)(F)F)c3)C2=O)c(C)n1-c1cccnc1	nt	nt	43.6*	-0.6	nt	nt
Cc1cc(NC(=O)CSc2cn(CCNC(=O)c3ccc(Cl)cc3)c3ccccc23)no1	44.0	57.8	nt	nt	-9.1	69.7*
C=CCNC(=O)c1onc(CSc2cccc(OC)c2)c1C(=O)O	nt	nt	1.5	-6.9	nt	nt
CCOc1ccc(NS(=O)(=O)c2ccc(OCC)c3ncccc23)cc1	16.3	89.8	8.8	0.2	-13.2	8.5
COc1cccc(-c2cn3nc(C)c(C)nc3n2)c1	37.5	98.5	39.7*	2.9	-0.5	40.4

Screening results from PubChem BioAssay.
